Source: ChEMBL document CHEMBL1806443, “Novel imidazo[4,5-b]pyridine and triaza-benzo[c]fluorene derivatives: synthesis, antiproliferative activity and DNA binding studies” (Eur J Med Chem, 2011)
The source made the active and inactive calls. No cut-off for these calls is given here.

What was measured:
SW-620 [1] = experiment: Cell cycle arrest in human SW620 cells assessed as accumulation at G1 phase at 1 uM after 24 hrs by propidium iodide staining based flow cytometeric analysis (reference value: 29.3 +/- 1.5%); format: functional
SW-620 [2] = experiment: Cell cycle arrest in human SW620 cells assessed as accumulation at subG1 phase at 10 uM after 24 hrs by propidium iodide staining based flow cytometeric analysis (reference value: 18 +/- 1%); format: functional
Method in brief: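 Cells seeded at 3 × 10^4 per well and treated 24 h later with 1, 5 or 10 µM for 24 and 48 h. Adherent and floating cells were pooled, washed in PBS and fixed in 70% ethanol. They were then stained with propidium iodide 10 µg/mL plus RNase A 0.2 µg/mL. Flow cytometry counted 10000 events; each point was run in triplicate; significance was taken at p < 0.05.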

MIA PaCa-2 [3] = experiment: Cell cycle arrest in human MIAPaCa2 cells assessed as accumulation at G2/M phase at 10 uM after 48 hrs by propidium iodide staining based flow cytometeric analysis (reference value: 14.3 +/- 1.8%); format: functional
MIA PaCa-2 [4] = experiment: Cell cycle arrest in human MIAPaCa2 cells assessed as accumulation at G2/M phase at 5 uM after 48 hrs by propidium iodide staining based flow cytometeric analysis (reference value: 14.3 +/- 1.8%); format: functional
MIA PaCa-2 [5] = experiment: Cell cycle arrest in human MIAPaCa2 cells assessed as accumulation at G2/M phase at 10 uM after 24 hrs by propidium iodide staining based flow cytometeric analysis (reference value: 19.5 +/- 3.9%); format: functional
MIA PaCa-2 [6] = experiment: Cell cycle arrest in human MIAPaCa2 cells assessed as accumulation at S phase at 5 uM after 24 hrs by propidium iodide staining based flow cytometeric analysis (reference value: 29.2 +/- 4.2%); format: functional
MIA PaCa-2 [7] = experiment: Cell cycle arrest in human MIAPaCa2 cells assessed as accumulation at S phase at 1 uM after 24 hrs by propidium iodide staining based flow cytometeric analysis (reference value: 29.2 +/- 4.2%); format: functional
MIA PaCa-2 [8] = experiment: Cell cycle arrest in human MIAPaCa2 cells assessed as accumulation at G1 phase at 5 uM after 48 hrs by propidium iodide staining based flow cytometeric analysis (reference value: 65.2 +/- 1.9%); format: functional
SW-620 [9] = experiment: Cell cycle arrest in human SW620 cells assessed as accumulation at G2/M phase at 1 uM after 24 hrs by propidium iodide staining based flow cytometeric analysis (reference value: 22.3 +/- 2.9%); format: functional
SW-620 [10] = experiment: Cell cycle arrest in human SW620 cells assessed as accumulation at S phase at 10 uM after 48 hrs by propidium iodide staining based flow cytometeric analysis (reference value: 31.9 +/- 1%); format: functional
SW-620 [11] = experiment: Cell cycle arrest in human SW620 cells assessed as accumulation at G1 phase at 10 uM after 24 hrs by propidium iodide staining based flow cytometeric analysis (reference value: 29.3 +/- 1.5%); format: functional
MIA PaCa-2 [12] = experiment: Cell cycle arrest in human MIAPaCa2 cells assessed as accumulation at G1 phase at 1 uM after 24 hrs by propidium iodide staining based flow cytometeric analysis (reference value: 51.2 +/- 2.7%); format: functional
MIA PaCa-2 [13] = experiment: Cell cycle arrest in human MIAPaCa2 cells assessed as accumulation at subG1 phase at 5 uM after 48 hrs by propidium iodide staining based flow cytometeric analysis (reference value: 46.8 +/- 0.7%); format: functional
MIA PaCa-2 [14] = experiment: Cell cycle arrest in human MIAPaCa2 cells assessed as accumulation at subG1 phase at 5 uM after 24 hrs by propidium iodide staining based flow cytometeric analysis (reference value: 48.7 +/- 0.7%); format: functional
MIA PaCa-2 [15] = experiment: Cell cycle arrest in human MIAPaCa2 cells assessed as accumulation at subG1 phase at 1 uM after 24 hrs by propidium iodide staining based flow cytometeric analysis (reference value: 48.7 +/- 0.7%); format: functional
SW-620 [16] = experiment: Antiproliferative activity against human SW620 cells after 72 hrs by MTT assay; format: functional, cell-based; conditions: Homo sapiens, SW-620, 72 h
Method in brief: (§1)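 Monolayer cells in DMEM with 10% FBS, 2 mM L-glutamine, penicillin and streptomycin at 37 °C, 5% CO2. Seeded at 3000-6000 cells/well by doubling time on day 0. Five 10-fold dilutions (0.01–100 µM) were added and incubated 72 h. MTT read-out, converted to percentage growth. IC50 by linear regression between bracketing concentrations. Quadruplicate points, three independent experiments, ANOVA/Tukey p<0.05.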

SK-BR-3 [17] = experiment: Antiproliferative activity against human SKBR3 cells after 72 hrs by MTT assay; format: functional, cell-based; conditions: Homo sapiens, SK-BR-3, 72 h; method in brief: as §1
MIA PaCa-2 [18] = experiment: Antiproliferative activity against human MIAPaCa2 cells at 0.1 to 10 uM after 72 hrs by MTT assay; format: functional, cell-based; method in brief: as §1
MCF7 = experiment: Antiproliferative activity against human MCF7 cells at 0.1 to 10 uM after 72 hrs by MTT assay; format: functional, cell-based; method in brief: as §1
SW-620 [19] = experiment: Cytostatic activity against human SW620 cells at 1 to 10 uM after 72 hrs by MTT assay; format: functional, cell-based
Method in brief: (§2)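 Monolayers in DMEM with 10% FBS, 2 mM L-glutamine, penicillin and streptomycin (37 °C, 5% CO2) were seeded at 3000–6000 cells/well on day 0. Five 10-fold dilutions (0.01–100 µM) were added, followed by 72-h incubation and MTT read-out. Absorbances were converted to percentage growth by the NIH formulae. Each point was run in quadruplicate in three experiments; ANOVA with Tukey test.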

SK-BR-3 [20] = experiment: Cytostatic activity against human SKBR3 cells at 1 to 10 uM after 72 hrs by MTT assay; format: functional, cell-based; method in brief: as §2
Nucleic Acid [21] = experiment: Binding affinity to calf thymus DNA assessed as increase in CD band at 275 nm wavelength by circular dichroism spectroscopy; format: nucleic-acid assay; conditions: Bos taurus
Method in brief: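 CD spectra of ct-DNA (1.0 × 10^-5 mol dm^-3, as phosphate) titrated with compound at 25 °C. Sodium cacodylate buffer pH 7.0, I = 0.05 mol dm^-3, 1 cm quartz cuvette. DNA band (~274–275 nm) and induced bands above 300 nm followed versus r = [compound]/[ct-DNA].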

Nucleic Acid [22] = experiment: Binding affinity to calf thymus DNA assessed as hypochromic changes at 364 nm wavelength by UV-Vis spectrophotometric titrations; format: nucleic-acid assay; conditions: Bos taurus
Method in brief: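 UV/Vis titration: aliquots of ct-DNA (concentration as phosphate) added to compound solution in sodium cacodylate buffer pH 7.0, I = 0.05 mol dm^-3, 1 cm quartz cuvettes. Hypochromism followed at band maxima. Compound absorbance linear up to 2.0 × 10^-5 mol dm^-3. Binding data fitted by the Scatchard equation.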

MIA PaCa-2 [23] = experiment: Induction of apoptosis in human MIAPaCa2 cells assessed as morphological change after 24 to 48 hrs by microscopic analysis; format: functional, cell-based
Method in brief: (§3)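 Cells were seeded at 3 × 10^4 per well and exposed 24 h later to 1, 5 or 10 µM for 24 and 48 h. Apoptotic morphology (cell shrinkage, chromatin condensation) was scored by inverted light microscopy at 200× magnification.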

MIA PaCa-2 [24] = experiment: Induction of apoptosis in human MIAPaCa2 cells assessed as morphological change at 10 uM after 24 to 48 hrs by microscopic analysis; format: functional, cell-based; method in brief: as §3
Nucleic Acid [25] = experiment: Binding affinity to calf thymus DNA assessed as UV/Vis spectral change at compound to DNA ratio of 0.44 by UV/Vis titrations; conditions: Bos taurus

`Cl.c1cnc2nc3ccc4ccc(C5=NCCN5)cc4n3c2c1` was tested, and the Activity (SW-620 [1]) was 54.3%, the Activity (SW-620 [2]) was 20.1% and the Activity (MIA PaCa-2 [3]) was 16.9%. The Activity (MIA PaCa-2 [4]) was 20.8%, the Activity (MIA PaCa-2 [5]) was 18.3% and the Activity (MIA PaCa-2 [6]) was 59.3%. For the same compound, the Activity (MIA PaCa-2 [7]) was 37.4%, the Activity (MIA PaCa-2 [8]) was 42.4% and the Activity (SW-620 [9]) was 18.5%. For the same compound, the Activity (SW-620 [10]) was 41.8%, the Activity (SW-620 [11]) was 33.7% and the Activity (MIA PaCa-2 [12]) was 41.6%. It also gave an Activity (MIA PaCa-2 [13]) of 56.6%, an Activity (MIA PaCa-2 [14]) of 53.4% and an Activity (MIA PaCa-2 [15]) of 57.8%. For the same compound, the IC50 (SW-620 [16]) was 640 nM, the IC50 (SK-BR-3 [17]) was 2200 nM and the Activity (MIA PaCa-2 [18]) was “Active”. The Activity (MCF7) was “Active”, the Activity (SW-620 [19]) was “Active” and the Activity (SK-BR-3 [20]) was “Active”. The Activity (Nucleic Acid [21]) was “Active”, the Activity (Nucleic Acid [22]) was 35% and the Activity (MIA PaCa-2 [23]) was “Dose-dependent effect”. For the same compound, the Activity (MIA PaCa-2 [24]) was “Active” and the log Ks (Nucleic Acid [25]) was 5.4.
